The target of test [1] is Serine-protein kinase ATM (Homo sapiens, UniProt Q13315). The experiment in a line: Inhibition of full length recombinant ATM after 24 hrs by radiometric phosphate incorporation assay.
Test [2] addresses T1, Serine/threonine-protein kinase ATR (Homo sapiens, UniProt Q13535). The experiment in a line: Inhibition of full length recombinant ATR after 24 hrs by radiometric phosphate incorporation assay. The procedure, abridged: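 Radiometric [γ-33P]ATP incorporation into target peptide. Full-length ATR and ATM were made in-house; DNA-PK was purchased. Kinase, buffer and peptide were premixed, then compound was added in DMSO (7% final DMSO). Reactions started with ATP at 25 °C and were stopped with phosphoric acid (100 mM final) plus ATP (0.66 μM final). Peptide was captured on phosphocellulose, washed, and scintillation-counted.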

For another test, the target named is Cytochrome P450 3A4 (Homo sapiens, UniProt P08684). The experiment in a line: Inhibition of CYP3A4. The test is classed as ADME.
Cytochrome P450 3A4, sequence (P08684 whole entry): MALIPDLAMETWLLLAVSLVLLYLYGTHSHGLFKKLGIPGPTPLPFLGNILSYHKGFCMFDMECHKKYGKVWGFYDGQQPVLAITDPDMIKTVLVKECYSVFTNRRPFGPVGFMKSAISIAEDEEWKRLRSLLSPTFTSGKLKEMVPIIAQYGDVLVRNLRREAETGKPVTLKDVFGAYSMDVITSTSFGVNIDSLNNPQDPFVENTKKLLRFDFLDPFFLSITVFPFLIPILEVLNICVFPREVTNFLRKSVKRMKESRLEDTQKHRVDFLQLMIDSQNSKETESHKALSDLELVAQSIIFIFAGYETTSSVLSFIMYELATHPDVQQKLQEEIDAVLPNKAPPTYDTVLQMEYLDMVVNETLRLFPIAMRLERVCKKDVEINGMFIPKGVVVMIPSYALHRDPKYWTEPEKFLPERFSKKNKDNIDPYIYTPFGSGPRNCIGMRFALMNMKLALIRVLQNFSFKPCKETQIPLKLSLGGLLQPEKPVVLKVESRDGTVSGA
For test [3], the target named is DNA-dependent protein kinase catalytic subunit (Homo sapiens, UniProt P78527). The experiment in a line: Inhibition of DNAPK after 2 hrs by radiometric phosphate incorporation assay.
The target of test [4] is T1, Serine/threonine-protein kinase ATR. The experiment in a line: Inhibition of ATR in human HT-29 cells assessed as hydroxyurea-induced phosphorylation of H2AX by immunofluorescence microscopy. It counts as cell-based.
Test [5] concerns the target Serine/threonine-protein kinase mTOR (Homo sapiens, UniProt P42345). The experiment in a line: Inhibition of mTOR by radiometric phosphate incorporation assay.

Structures are written as SMILES. pIC50: −log10 of the molar value.

T1 sequence (Q13535 whole entry): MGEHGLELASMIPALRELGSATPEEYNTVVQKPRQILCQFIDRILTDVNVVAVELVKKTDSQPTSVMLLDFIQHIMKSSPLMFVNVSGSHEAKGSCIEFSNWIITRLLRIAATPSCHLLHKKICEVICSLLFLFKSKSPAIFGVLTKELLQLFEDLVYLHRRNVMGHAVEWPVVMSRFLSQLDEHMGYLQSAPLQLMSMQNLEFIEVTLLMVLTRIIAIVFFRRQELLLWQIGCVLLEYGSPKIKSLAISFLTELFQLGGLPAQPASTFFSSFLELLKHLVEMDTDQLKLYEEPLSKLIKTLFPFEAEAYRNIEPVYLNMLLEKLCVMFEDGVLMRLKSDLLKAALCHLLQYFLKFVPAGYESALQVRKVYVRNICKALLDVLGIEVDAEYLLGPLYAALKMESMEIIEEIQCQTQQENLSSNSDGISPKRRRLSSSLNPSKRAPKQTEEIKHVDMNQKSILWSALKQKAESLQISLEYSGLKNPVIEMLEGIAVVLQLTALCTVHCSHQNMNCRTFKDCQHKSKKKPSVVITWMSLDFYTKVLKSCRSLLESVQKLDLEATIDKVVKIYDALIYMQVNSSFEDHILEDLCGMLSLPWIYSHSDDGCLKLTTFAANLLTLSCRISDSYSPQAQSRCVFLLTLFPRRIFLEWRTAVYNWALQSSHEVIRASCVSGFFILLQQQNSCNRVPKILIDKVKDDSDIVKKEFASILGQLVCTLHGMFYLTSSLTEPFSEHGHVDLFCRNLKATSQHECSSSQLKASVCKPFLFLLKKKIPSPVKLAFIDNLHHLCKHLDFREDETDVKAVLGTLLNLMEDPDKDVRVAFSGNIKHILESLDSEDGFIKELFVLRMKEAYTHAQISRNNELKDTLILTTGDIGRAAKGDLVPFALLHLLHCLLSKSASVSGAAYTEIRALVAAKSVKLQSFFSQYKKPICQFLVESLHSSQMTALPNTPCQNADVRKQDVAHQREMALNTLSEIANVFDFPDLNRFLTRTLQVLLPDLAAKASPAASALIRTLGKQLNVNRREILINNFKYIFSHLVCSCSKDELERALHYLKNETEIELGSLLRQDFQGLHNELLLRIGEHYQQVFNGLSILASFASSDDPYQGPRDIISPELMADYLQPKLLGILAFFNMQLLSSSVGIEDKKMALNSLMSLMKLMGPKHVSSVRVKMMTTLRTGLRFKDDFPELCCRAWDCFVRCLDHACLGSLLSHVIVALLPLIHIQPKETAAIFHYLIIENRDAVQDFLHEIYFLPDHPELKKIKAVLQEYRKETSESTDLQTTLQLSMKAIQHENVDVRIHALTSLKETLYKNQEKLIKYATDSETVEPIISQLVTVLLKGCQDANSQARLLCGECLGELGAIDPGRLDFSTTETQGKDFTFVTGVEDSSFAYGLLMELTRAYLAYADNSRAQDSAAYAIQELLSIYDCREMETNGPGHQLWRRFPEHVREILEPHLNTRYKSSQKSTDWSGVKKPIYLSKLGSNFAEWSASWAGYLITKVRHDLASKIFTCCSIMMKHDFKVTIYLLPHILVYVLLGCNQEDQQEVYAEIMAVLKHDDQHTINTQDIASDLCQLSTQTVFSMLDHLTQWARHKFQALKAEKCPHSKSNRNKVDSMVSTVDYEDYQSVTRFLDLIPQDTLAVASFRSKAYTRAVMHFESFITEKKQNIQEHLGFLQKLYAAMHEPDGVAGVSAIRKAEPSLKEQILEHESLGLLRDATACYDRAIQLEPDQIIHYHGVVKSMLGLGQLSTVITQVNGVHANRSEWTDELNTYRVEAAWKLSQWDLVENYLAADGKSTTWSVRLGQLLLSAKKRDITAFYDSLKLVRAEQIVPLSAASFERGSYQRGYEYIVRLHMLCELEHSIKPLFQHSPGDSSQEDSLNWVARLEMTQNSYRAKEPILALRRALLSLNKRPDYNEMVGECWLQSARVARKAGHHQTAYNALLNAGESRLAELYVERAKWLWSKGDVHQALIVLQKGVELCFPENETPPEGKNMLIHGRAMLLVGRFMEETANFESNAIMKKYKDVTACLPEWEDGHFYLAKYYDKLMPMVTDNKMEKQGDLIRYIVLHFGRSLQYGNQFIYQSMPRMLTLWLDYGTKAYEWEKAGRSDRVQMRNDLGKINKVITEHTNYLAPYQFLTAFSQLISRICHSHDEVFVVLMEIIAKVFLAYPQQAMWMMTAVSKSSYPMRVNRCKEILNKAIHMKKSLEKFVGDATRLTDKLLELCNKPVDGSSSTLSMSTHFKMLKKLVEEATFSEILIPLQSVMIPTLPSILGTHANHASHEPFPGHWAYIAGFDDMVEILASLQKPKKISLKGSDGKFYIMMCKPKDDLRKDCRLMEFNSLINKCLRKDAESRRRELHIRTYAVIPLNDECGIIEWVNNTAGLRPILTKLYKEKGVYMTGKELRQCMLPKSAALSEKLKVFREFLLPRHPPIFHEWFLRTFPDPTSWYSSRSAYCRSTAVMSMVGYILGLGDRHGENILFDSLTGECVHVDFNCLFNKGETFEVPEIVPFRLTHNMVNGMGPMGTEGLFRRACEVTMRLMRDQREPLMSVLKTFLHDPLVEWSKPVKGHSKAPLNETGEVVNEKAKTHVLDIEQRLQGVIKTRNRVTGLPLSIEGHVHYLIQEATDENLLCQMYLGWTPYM

The pIC50 is the negative decadic logarithm of the IC50, by convention in mol/L. Consider `O=c1cc(N2CCOCC2)oc2c1ccc1ccccc12`, for which the pIC50 in test [1] and in test [2] was less than 4.00 throughout.

Take `Nc1ncc(-c2cccnc2)nc1C(=O)Nc1ccccc1`: the pIC50 in test [1] was less than 5.10; in test [2] it was 6.74; on Cytochrome P450 3A4, 5.70; in test [3] it was less than 5.10.

With `Nc1ncc(-c2ccccc2)nc1C(=O)Nc1ccccc1`, the pIC50 is less than 5.10 in test [1]; less than 5.60 in test [4]; 6.21 in test [2]; less than 4.00 at Cytochrome P450 3A4; less than 5.10 in test [3].

Regarding `Nc1nccnc1C(=O)Nc1ccccc1`, the pIC50 in test [1] was less than 5.10; in test [2], 5.15; in test [3], less than 5.10.

In the case of `Nc1ncc(Br)nc1C(=O)Nc1ccccc1`, the pIC50 was less than 5.10 in test [1], 5.28 in test [2] and less than 5.10 in test [3].

Turning to `Nc1ncc(C2CCCCC2)nc1C(=O)Nc1ccccc1`, the pIC50 in test [1] is less than 5.10; in test [2] it was 5.52; in test [3] it was less than 5.10.

As for `Nc1ncc(C2=CCCCC2)nc1C(=O)Nc1ccccc1`, the pIC50 in test [1] was less than 5.10; in test [2] it was 5.68; in test [3], less than 5.10.

For the compound `Nc1ncc(-c2ccncc2)nc1C(=O)Nc1ccccc1`, the pIC50 in test [1] was less than 5.10; in test [2], 6.19; in test [3], 5.30.

`N#Cc1ccccc1-c1cnc(N)c(C(=O)Nc2ccccc2)n1`: the pIC50 in test [1] is 6.49; in test [2], 7.62; in test [3] it was 6.14.

Take `C[S+]([O-])c1ccccc1-c1cnc(N)c(C(=O)Nc2ccccc2)n1` (centres undefined): the pIC50 in test [1] was 5.52; in test [2], 6.89; in test [3], 5.70.

On to `CS(=O)(=O)c1ccccc1-c1cnc(N)c(C(=O)Nc2ccccc2)n1`, for which the figures for the pIC50 in test [1], in test [2] and in test [3] were less than 5.10, 5.89 and less than 5.10, respectively.

For the compound `Nc1ncc(-c2ccccc2O)nc1C(=O)Nc1ccccc1`, the pIC50 in test [1] was less than 5.10; in test [2], 5.62; in test [3] it was less than 5.10.

In the case of `COc1ccccc1-c1cnc(N)c(C(=O)Nc2ccccc2)n1`, the results for the pIC50 in test [1], in test [2] and in test [3] were less than 5.10, 6.13 and less than 5.10, respectively.

On to `Nc1ncc(-c2ccccc2Cl)nc1C(=O)Nc1ccccc1`, for which the values for the pIC50 in test [1], in test [2] and in test [3] were less than 5.10, 6.15 and 5.42, respectively.

Regarding `Cc1ccccc1-c1cnc(N)c(C(=O)Nc2ccccc2)n1`, the pIC50 in test [1] was less than 5.10; in test [2], 5.85; in test [3], 5.85.

Take `N#Cc1cccc(-c2cnc(N)c(C(=O)Nc3ccccc3)n2)c1`: the pIC50 in test [1] was less than 5.10; in test [2], 6.40; in test [3], 5.66.

In the case of `CS(=O)(=O)c1cccc(-c2cnc(N)c(C(=O)Nc3ccccc3)n2)c1`, the pIC50 was 5.18 in test [1], 6.47 in test [2] and 6.13 in test [3].

Turning to `Nc1ncc(-c2cccc(O)c2)nc1C(=O)Nc1ccccc1`, the pIC50 in test [1] is less than 5.10; in test [2], 6.27; in test [3] it was 5.66.

As for `COc1cccc(-c2cnc(N)c(C(=O)Nc3ccccc3)n2)c1`, the pIC50 in test [1] was less than 5.10; in test [2], 5.66; in test [3], 5.38.

Turning to `Nc1ncc(-c2cccc(Cl)c2)nc1C(=O)Nc1ccccc1`, the pIC50 in test [1] was less than 5.10; in test [2], 5.80; in test [3] it was less than 5.10.

With `Cc1cccc(-c2cnc(N)c(C(=O)Nc3ccccc3)n2)c1`, the pIC50 is less than 5.10 in test [1], 6.25 in test [2] and less than 5.10 in test [3].

Regarding `N#Cc1ccc(-c2cnc(N)c(C(=O)Nc3ccccc3)n2)cc1`, the pIC50 in test [1] was less than 5.10; in test [2] it was 6.74; in test [3] it was less than 5.10.

Turning to `CS(=O)(=O)c1ccc(-c2cnc(N)c(C(=O)Nc3ccccc3)n2)cc1`, the results for the pIC50 in test [1], in test [2] and in test [3] were less than 5.10, 7.59 and 5.36, respectively.

For the compound `Nc1ncc(-c2ccc(O)cc2)nc1C(=O)Nc1ccccc1`, the pIC50 in test [1] was 5.24; in test [2], 6.49; in test [3], 5.74.

Turning to `COc1ccc(-c2cnc(N)c(C(=O)Nc3ccccc3)n2)cc1`, the results for the pIC50 in test [1], in test [2] and in test [3] were less than 5.10, 5.82 and 5.18, respectively.

For `Nc1ncc(-c2ccc(Cl)cc2)nc1C(=O)Nc1ccccc1`, the pIC50 in test [1] is less than 5.10; in test [2], 5.62; in test [3], less than 5.10.

For `Cc1ccc(-c2cnc(N)c(C(=O)Nc3ccccc3)n2)cc1`, the pIC50 in test [1] was less than 5.10; in test [2], 5.77; in test [3], less than 5.10.

For `NC(=O)c1ccc(-c2cnc(N)c(C(=O)Nc3ccccc3)n2)cc1`, the figures for the pIC50 in test [1], in test [2] and in test [3] were 5.54, 6.96 and 5.92, respectively.

`CNC(=O)c1ccc(-c2cnc(N)c(C(=O)Nc3ccccc3)n2)cc1`: the figures for the pIC50 in test [1], in test [2] and in test [3] were 5.59, 6.74 and 5.15, respectively.

Consider `Nc1ncc(-c2ccc(C(=O)N3CCC3)cc2)nc1C(=O)Nc1ccccc1`, for which the negative logarithm of the IC50 (pIC50) in test [1] was less than 5.10; in test [4], 6.00; in test [2], 7.00; in test [3] it was less than 5.10.

Turning to `CN(C)C(=O)c1ccc(-c2cnc(N)c(C(=O)Nc3ccccc3)n2)cc1`, the pIC50 in test [1] is less than 5.10; in test [4], 5.70; in test [2], 7.27; in test [3], less than 5.10.

Regarding `Nc1ncc(-c2ccc(C(=O)N3CCCC3)cc2)nc1C(=O)Nc1ccccc1`, the pIC50 is less than 5.10 in test [1], 5.85 in test [4], 7.27 in test [2] and 5.55 in test [3].

With `Nc1ncc(-c2ccc(C(=O)N3CCCCC3)cc2)nc1C(=O)Nc1ccccc1`, the pIC50 in test [1] was less than 5.10; in test [4], 5.19; in test [2] it was 7.59; in test [3] it was less than 5.10.

As for `CN(C)C(=O)c1ccc(-c2cnc(N)c(C(=O)Nc3ccccc3)n2)cc1Cl`, the pIC50 was less than 5.10 in test [1], 4.92 in test [4], 7.32 in test [2] and less than 5.10 in test [3].

`C[S+]([O-])c1ccc(-c2cnc(N)c(C(=O)Nc3ccccc3)n2)cc1` (centres undefined): the pIC50 is less than 5.10 in test [1], 5.27 in test [4], 7.25 in test [2] and 5.17 in test [3].

For `CCS(=O)(=O)c1ccc(-c2cnc(N)c(C(=O)Nc3ccccc3)n2)cc1`, the pIC50 was less than 5.10 in test [1], 5.82 in test [4], 7.92 in test [2] and 5.24 in test [3].

Take `CC(C)S(=O)(=O)c1ccc(-c2cnc(N)c(C(=O)Nc3ccccc3)n2)cc1`: the pIC50 in test [1] is less than 5.10; in test [4], 6.00; in test [2], 8.10; in test [3] it was 5.25.

Consider `CCCS(=O)(=O)c1ccc(-c2cnc(N)c(C(=O)Nc3ccccc3)n2)cc1`, for which the pIC50 was 5.27 in test [1], 5.70 in test [4], 7.85 in test [2] and less than 5.10 in test [3].

Consider `CCC(C)S(=O)(=O)c1ccc(-c2cnc(N)c(C(=O)Nc3ccccc3)n2)cc1` (centres undefined), for which the pIC50 is 5.18 in test [1], 5.80 in test [4], 8.00 in test [2] and less than 5.10 in test [3].

`CC(C)(C)S(=O)(=O)c1ccc(-c2cnc(N)c(C(=O)Nc3ccccc3)n2)cc1`: the pIC50 in test [1] was less than 5.10; in test [4] it was 6.00; in test [2], 8.22; in test [3], less than 5.10.

As to `CC(CCO)S(=O)(=O)c1ccc(-c2cnc(N)c(C(=O)Nc3ccccc3)n2)cc1` (centres undefined), the pIC50 was less than 5.10 in test [1], 6.42 in test [4], 8.10 in test [2] and 5.49 in test [3].

Consider `Nc1ncc(-c2ccc(S(=O)(=O)[C@@H]3CCOC3)cc2)nc1C(=O)Nc1ccccc1`, for which the pIC50 was 5.30 in test [1], 6.34 in test [4], 8.00 in test [2] and 5.36 in test [3].

`CS(=O)(=O)c1ccc(-c2cnc(N)c(C(=O)NC3CCCCC3)n2)cc1`: the values for the pIC50 in test [1], in test [2] and in test [3] were less than 5.10, 5.45 and less than 5.10, respectively.

For the compound `CS(=O)(=O)c1ccc(-c2cnc(N)c(-c3nc4ccccc4[nH]3)n2)cc1`, the pIC50 in test [1] is 6.42; in test [2] it was 7.52; in test [3], 5.68.

In the case of `CS(=O)(=O)c1ccc(-c2cnc(N)c(-c3nc4ccccc4o3)n2)cc1`, the pIC50 in test [1] is 6.08; in test [2], 7.44; in test [3] it was 5.85.

In the case of `CS(=O)(=O)c1ccc(-c2cnc(N)c(-c3nc4ccccc4s3)n2)cc1`, the pIC50 is 6.14 in test [1], 7.66 in test [2] and 5.54 in test [3].

For the compound `CS(=O)(=O)c1ccc(-c2cnc(N)c(-c3cc4ccccc4[nH]3)n2)cc1`, the pIC50 was 6.92 in test [1], 7.64 in test [2] and 5.62 in test [3].

For `Cn1c(=O)c2c(ncn2C)n(C)c1=O` [CAFFEINE], the pIC50 in test [5] was 3.40; in test [1], 3.70; in test [2] it was 2.96; in test [3], 2.00.

Turning to `O=c1cc(-c2cccc3c2Sc2ccccc2S3)oc(N2CCOCC2)c1` [KU-55933], the results for the pIC50 in test [5] and in test [2] were 5.03 and less than 4.00, respectively.

Consider `COc1cc2c(c(OC)c1OC)-c1c(cc3c(c1OC)OCO3)CC(C)C(C)C2` (centres undefined) [SCHISANDRIN B], for which the results for the pIC50 in test [1] and in test [2] were 2.76 and 5.14, respectively.

The values above are taken from ChEMBL document CHEMBL1765064, “Discovery of potent and selective inhibitors of ataxia telangiectasia mutated and Rad3 related (ATR) protein kinase as potential anticancer agents” (J Med Chem, 2011).
